Results on 22 compounds are retold here after ChEMBL document CHEMBL1131432, “Side chain methyl substitution in the delta-opioid receptor antagonist TIPP has an important effect on the activity profile” (J Med Chem, 1998).

The species named for test [1] is Mus musculus. Description: Inhibition of electrically evoked contractions of MVD. In MVD assay, the opioid effect was primarily mediated by delta-receptor. Format: functional. The procedure, abridged:
(§1)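 Isolated guinea pig ileum or mouse vas deferens, electrically stimulated; the read-out is inhibition of contractions. A [Leu5]enkephalin log dose–response curve was run on each preparation and test IC50 values were normalised to it. Antagonist Ke was taken from the IC50 ratio with and without a fixed antagonist concentration; in MVD the δ-antagonism was measured against DPDPE.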

The species entered for test [2] is Cavia porcellus. Put plainly: In vitro agonist activity in electrically stimulated guinea pig ileum. The test is classed as functional. The essentials: as §1
Test [3] deals with Kappa-type opioid receptor (Cavia porcellus, UniProt P41144). Put plainly: Binding affinity towards Opioid receptor kappa 1 on guinea pig cerebellum membranes by [3H]U-69593 displacement. The test is classed as tissue-based, Membrane.
Kappa-type opioid receptor, sequence (P41144 whole entry): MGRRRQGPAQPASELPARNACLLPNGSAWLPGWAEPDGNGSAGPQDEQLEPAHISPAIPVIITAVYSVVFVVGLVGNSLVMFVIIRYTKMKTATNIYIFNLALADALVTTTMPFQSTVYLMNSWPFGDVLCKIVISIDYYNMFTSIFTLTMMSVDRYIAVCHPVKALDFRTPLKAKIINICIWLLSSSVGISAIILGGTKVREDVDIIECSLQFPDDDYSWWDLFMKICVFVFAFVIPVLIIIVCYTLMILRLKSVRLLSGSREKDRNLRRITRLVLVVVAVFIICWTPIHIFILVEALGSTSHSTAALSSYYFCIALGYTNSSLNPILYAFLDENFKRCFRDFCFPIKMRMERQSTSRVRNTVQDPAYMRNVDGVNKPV
The target in test [4] is Mu-type opioid receptor (Rattus norvegicus, UniProt P33535). Description: Binding affinity towards Opioid receptor mu 1 on rat forebrain membranes by [3H]sufentanil displacement. Set-up: species or system Membrane.
Mu-type opioid receptor, sequence (P33535 whole entry): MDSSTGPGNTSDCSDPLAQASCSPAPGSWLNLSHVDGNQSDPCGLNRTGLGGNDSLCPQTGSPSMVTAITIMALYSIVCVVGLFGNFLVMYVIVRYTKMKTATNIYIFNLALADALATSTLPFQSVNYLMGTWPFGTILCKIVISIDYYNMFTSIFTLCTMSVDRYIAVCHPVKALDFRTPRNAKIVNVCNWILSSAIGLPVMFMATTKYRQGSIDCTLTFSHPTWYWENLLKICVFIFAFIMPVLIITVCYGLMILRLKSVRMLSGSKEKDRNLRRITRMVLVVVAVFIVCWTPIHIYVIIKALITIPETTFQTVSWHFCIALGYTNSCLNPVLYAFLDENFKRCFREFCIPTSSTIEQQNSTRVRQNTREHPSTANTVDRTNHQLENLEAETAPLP
Test [5] is filed under the species Mus musculus. Put plainly: Inhibition of electrically evoked contractions of MVD. In MVD assay, the opioid effect are primarily mediated by delta-receptors. The test is classed as functional. The essentials:
(§2)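 Mouse vas deferens preparations, electrically stimulated, with inhibition of evoked contractions as the read-out. Each preparation got a [Leu5]enkephalin log dose-response curve as standard, and test IC50 values were normalized against it. Antagonism was tested against the agonist DPDPE. Ke came from the ratio of agonist IC50 with and without a fixed antagonist concentration.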

Test [6] is filed under the species Mus musculus. Put plainly: (§3) Inhibition of electrically evoked contractions of MVD in MVD assay, the opioid effect was primarily mediated by delta-receptor. Format: functional. The essentials:
as §1

The species entered for test [7] is Mus musculus. The test is described as §3. The test is classed as functional. This is another data set of the same source.
The species named for test [8] is Cavia porcellus. Description: In vitro opioid activity tested in bioassay based on inhibition of electrically evoked contractions of the GPI. Format: functional. The essentials: as §1
The species entered for test [9] is Mus musculus. Description: Inhibition of electrically evoked contractions of MVD. In MVD assay, the opioid effect is primarily mediated by delta-receptor. Format: functional. The procedure, abridged:
as §2

The species named for test [10] is Mus musculus. Described as §3. The test is classed as functional, organism-based. The essentials:
as §1

Turning to `N[C@@H](Cc1ccc(O)cc1)C(=O)N1Cc2ccccc2C[C@H]1C(=O)N[C@@H](Cc1ccccc1)C(=O)N[C@@H](Cc1ccccc1)C(=O)O`, in test [1], the Ke was 4.8 nM. Also, the IC50 in test [2] was above 10 µM. Also, the Ki in test [3] and in [4] was above 10 µM throughout.

As to `NC(=O)[C@H](Cc1ccccc1)NC(=O)[C@@H](Cc1ccccc1)NC(=O)[C@@H]1Cc2ccccc2CN1C(=O)[C@@H](N)Cc1ccc(O)cc1`, the Ke in [1] is 125 nM. This compound showed an IC50 in [2] above 10 µM. In [4], this compound returned a Ki of 0.658 µM.

As to `C[C@@H](c1ccc(O)cc1)[C@H](N)C(=O)N1Cc2ccccc2C[C@H]1C(=O)N[C@@H](Cc1ccccc1)C(=O)N[C@@H](Cc1ccccc1)C(N)=O`, in [2], the IC50 is above 10 µM. Moreover, in test [5], the Ke is listed as 102 nM. Moreover, the Ki in test [3] was above 10 µM; in test [4] it was 0.352 µM.

Compound `C[C@H](c1ccc(O)cc1)[C@@H](N)C(=O)N1Cc2ccccc2C[C@H]1C(=O)N[C@@H](Cc1ccccc1)C(=O)N[C@@H](Cc1ccccc1)C(N)=O` came in with a Ke in test [6] of 1020 nM. In [2], the IC50 was above 10 µM. Also, the figures for the Ki in test [3] and in test [4] were 1.18 µM and 1.6 µM, respectively.

In the case of `C[C@@H](c1ccccc1)[C@H](NC(=O)[C@H](Cc1ccccc1)NC(=O)[C@@H]1Cc2ccccc2CN1C(=O)[C@@H](N)Cc1ccc(O)cc1)C(N)=O`, the Ke in test [1] amounted to 5.36 nM. In test [2], this compound had an IC50 of 0.636 µM. In addition, the Ki amounted to 1.28 µM in test [3] and 0.047 µM in [4].

For the compound `C[C@@H](c1ccccc1)[C@H](NC(=O)[C@@H]1Cc2ccccc2CN1C(=O)[C@@H](N)Cc1ccc(O)cc1)C(=O)N[C@@H](Cc1ccccc1)C(N)=O`, the Ke in [1] was 18.2 nM. The same compound showed an IC50 in [2] of 5.52 µM. For the same compound, the results for the Ki in test [3] and in test [4] were 3.4 µM and 0.973 µM, respectively.

In the case of `C[C@H](c1ccccc1)[C@@H](NC(=O)[C@@H]1Cc2ccccc2CN1C(=O)[C@@H](N)Cc1ccc(O)cc1)C(=O)N[C@@H](Cc1ccccc1)C(=O)O`, in test [1], the Ke is given as 0.192 nM. In addition, in test [2], the IC50 was above 10 µM. The Ki in test [3] and in test [4] was above 10 µM throughout.

Turning to `C[C@H](c1ccccc1)[C@H](NC(=O)[C@@H]1Cc2ccccc2CN1C(=O)[C@@H](N)Cc1ccc(O)cc1)C(=O)N[C@@H](Cc1ccccc1)C(N)=O`, in [6], the Ke was 7.24 nM. Further, the IC50 in test [2] came out at 5.08 µM. The values for the Ki in test [3] and in test [4] were 4.32 µM and 0.149 µM, respectively.

`C[C@H](c1ccc(O)cc1)[C@H](N)C(=O)N1Cc2ccccc2C[C@H]1C(=O)N[C@@H](Cc1ccccc1)C(=O)N[C@@H](Cc1ccccc1)C(N)=O` registered an IC50 in test [2] of 1.21 µM. Besides, in test [7], the IC25 is 1.03 µM. Besides, the Ki is above 10 µM in test [3] and 0.284 µM in test [4].

Turning to `C[C@@H](c1ccccc1)[C@@H](NC(=O)[C@H](Cc1ccccc1)NC(=O)[C@@H]1Cc2ccccc2CN1C(=O)[C@@H](N)Cc1ccc(O)cc1)C(N)=O`, the Ke in test [6] came to 27.7 nM. The same compound had an IC50 in test [2] of 4.51 µM. The Ki in test [3] was 2.84 µM; in [4] it was above 10 µM.

`C[C@H](c1ccccc1)[C@@H](NC(=O)[C@H](Cc1ccccc1)NC(=O)[C@@H]1Cc2ccccc2CN1C(=O)[C@@H](N)Cc1ccc(O)cc1)C(N)=O` registered a Ke in [6] of 20.5 nM. In test [8], this compound yielded an IC35 of 1.71 µM. Besides, the Ki in test [3] came out at 0.766 µM; in test [4], 0.498 µM.

With `NC(=O)[C@H](Cc1ccccc1)NC(=O)[C@H](Cc1ccccc1)NC(=O)[C@@H]1Cc2ccccc2CN1C(=O)[C@@H](N)Cc1ccc(O)cc1`, the Ki was 0.838 µM in [3] and 0.178 µM in test [4]. Further, the Ke in test [9] is given as 18 nM.

The compound `N[C@@H](Cc1ccc(O)cc1)C(=O)N1Cc2ccccc2C[C@H]1C(=O)NC(Cc1ccccc1)C(=O)N[C@@H](Cc1ccccc1)C(=O)O` (single isomer, unassigned) registered a Ki in test [4] of 4 µM.

For `C[C@@H](c1ccccc1)C(NC(=O)[C@@H]1Cc2ccccc2CN1C(=O)[C@@H](N)Cc1ccc(O)cc1)C(=O)N[C@@H](Cc1ccccc1)C(N)=O` (single isomer, unassigned), the IC50 in test [2] was 0.127 µM. Also, the Ki in test [3] stood at 1.19 µM; in test [4] it was 0.084 µM.

With `C[C@H](c1ccccc1)C(NC(=O)[C@@H]1Cc2ccccc2CN1C(=O)[C@@H](N)Cc1ccc(O)cc1)C(=O)N[C@@H](Cc1ccccc1)C(N)=O` (single isomer, unassigned), the Ke in [6] worked out at 54.4 nM. Also, the IC50 in test [2] is above 10 µM. The inhibitory constant (Ki) is 0.442 µM in test [3] and above 10 µM in test [4].

Take `C[C@@H](c1ccc(O)cc1)C(N)C(=O)N1Cc2ccccc2C[C@H]1C(=O)N[C@@H](Cc1ccccc1)C(=O)N[C@@H](Cc1ccccc1)C(N)=O` (single isomer, unassigned): the Ke in test [6] is on record as 317 nM. This compound came in with an IC50 in test [2] above 10 µM. The Ki in [3] is 2.51 µM; in test [4], above 10 µM.

In turn, `C[C@H](c1ccccc1)C(NC(=O)[C@H](Cc1ccccc1)NC(=O)[C@@H]1Cc2ccccc2CN1C(=O)[C@@H](N)Cc1ccc(O)cc1)C(N)=O` (single isomer, unassigned) had a Ke in [6] of 5.37 nM. Moreover, in test [2], the IC50 was found to be 2.74 µM. Moreover, the Ki in [3] amounted to 0.253 µM; in test [4] it was 2.02 µM.

In turn, `C[C@H]1c2ccccc2CN(C(=O)C(N)Cc2ccc(O)cc2)[C@H]1C(=O)N[C@@H](Cc1ccccc1)C(=O)N[C@@H](Cc1ccccc1)C(=O)O` (single isomer, unassigned) had a Ke in [1] of 1.61 nM. The compound further displayed an IC50 in test [2] above 10 µM. Besides, the Ki in test [3] and in test [4] was above 10 µM each time.

Turning to `CC1c2ccccc2CN(C(=O)C(N)Cc2ccc(O)cc2)[C@@H]1C(=O)N[C@@H](Cc1ccccc1)C(=O)N[C@@H](Cc1ccccc1)C(=O)O` (single isomer, unassigned), the Ke in test [1] was 2.09 nM. Moreover, in test [2], the IC50 was above 10 µM. Moreover, the Ki in test [3] and in test [4] was above 10 µM throughout.

For the compound `NC(=O)[C@H](Cc1ccccc1)NC(=O)[C@H](Cc1ccccc1)NC(=O)C1Cc2ccccc2CN1C(=O)[C@@H](N)Cc1ccc(O)cc1` (single isomer, unassigned), the figures for the IC50 in test [2] and in test [10] were 0.0371 µM and 0.454 µM, respectively. In test [4], this compound registered a Ki of 0.0073 µM.

With `C[C@@H]1c2ccccc2CN(C(=O)[C@@H](N)Cc2ccc(O)cc2)C1C(=O)N[C@@H](Cc1ccccc1)C(=O)N[C@@H](Cc1ccccc1)C(=O)O` (single isomer, unassigned; 15), in [6], the Ke is 1560 nM. In [2], this compound showed an IC50 above 10 µM. Besides, the Ki in test [3] and in [4] was above 10 µM throughout.

As for `C[C@@H]1c2ccccc2CN(C(=O)[C@@H](N)Cc2ccc(O)cc2)C1C(=O)N[C@@H](Cc1ccccc1)C(=O)N[C@@H](Cc1ccccc1)C(=O)O` (single isomer, unassigned; 16), the Ke in test [6] turned out to be 401 nM. The compound also gave an IC50 in test [2] above 10 µM. Besides, the Ki in [3] and in [4] was above 10 µM in each case.

By IC50 is commonly meant the concentration that inhibits the measured activity by half. What is called Ki is a dissociation constant, usually derived from enzyme kinetics or from competition with a known ligand. What is called IC25 is the point of the concentration-response curve where the effect stands at 25%. A high value points to weaker potency.
